Screening results: PubChem BioAssay, The Scripps Research Institute Molecular Screening Center
A selection: hits, their analogues and other compounds. The true share with any hit is near 2.4%.
S1P4 antagonist: human S1P4 receptor antagonism; O95977; S1P4-expressing cells, antagonist mode, reporter read-out; inhibition, % at 4.98 µM; 220,000 compounds, 0.26% hits; in the data active = inhibition above about 29%;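 note: 0% = wells stimulated with agonist and 100% = vehicle wells without agonist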
Target sequence (O95977 whole entry, looked up): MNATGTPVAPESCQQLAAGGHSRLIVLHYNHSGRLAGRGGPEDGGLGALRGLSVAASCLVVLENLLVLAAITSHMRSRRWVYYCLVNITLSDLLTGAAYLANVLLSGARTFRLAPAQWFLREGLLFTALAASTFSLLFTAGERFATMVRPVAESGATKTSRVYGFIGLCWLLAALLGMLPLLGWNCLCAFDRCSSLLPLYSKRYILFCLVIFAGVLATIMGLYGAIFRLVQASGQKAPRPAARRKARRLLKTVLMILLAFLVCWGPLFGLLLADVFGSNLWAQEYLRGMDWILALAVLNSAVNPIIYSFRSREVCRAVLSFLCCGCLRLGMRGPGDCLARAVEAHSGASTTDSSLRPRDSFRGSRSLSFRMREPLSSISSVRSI
NPY Y2 blocker: NPY-Y2 (human) receptor antagonism. inhibition, % at 2.7 µM. 140,000 compounds, 0.99% hits. P49146. NPY-Y2 expressing cells, antagonist mode; in the data active = inhibition above about 17%;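 note: 0% = vehicle with agonist challenge and 100% = reference antagonist with challenge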
NPY2 pot ag: potentiators or agonists of human neuropeptide Y receptor Y2; cells expressing NPY-Y2, potentiator/agonist read-out; activation, % at 3.6 µM; 220,000 compounds, 0.45% hits; AID 1359; in the data active = activation above about 27%;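 note: cells stimulated with NPY near EC25 plus isoproterenol at EC100; 0% = vehicle plus submaximal agonist and 100% = vehicle plus saturating agonist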
NPY-Y1 antag: NPY-Y1 (human) receptor antagonism; 200,000 compounds, 1% hits; P25929; HEK293-CNG Y1 cells, membrane potential fluorescence; NPY at EC95, then isoproterenol; AID 1040; inhibition, % at 3.6 µM;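 active = inhibition above the campaign mean inhibition of all tested compounds plus 3 SD, cut at about 20% in these data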;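 note: 0% = DMSO wells given NPY plus isoproterenol and 100% = isoproterenol alone without NPY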
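Test system: HEK293 cells co-expressing NPY Y1 receptor and cyclic-nucleotide gated channel; Also added: NPY (25 nM), isoproterenol (1 µM), Ro 20-1724 (25 µM); Compound dosing: one concentration, 3.6 µM, in 0.4% DMSO; Timing: dye 3 h, compound 60 min room temperature, stimulation 45 min; Technique: Membrane-potential fluorescent dye readout.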
S1P4 ag: agonists of human S1P4 receptor; AID 1509; activation, % at 4.98 µM; 220,000 compounds, 0.35% hits; S1P4-expressing cell line, agonist reporter assay; in the data active = activation above about 11%;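 note: 0% = DMSO vehicle and 100% = reference agonist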
NPY1 pot ag: potentiators or agonists of human neuropeptide Y receptor Y1 | AID 1304 | 220,000 compounds, 0.37% hits | P25929 | NPY-Y1 expressing cells, potentiator/agonist activation | activation, % at 3.6 µM; in the data active = activation above about 33%, passing the limit was not always enough;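 note: cells stimulated with NPY at EC10 then isoproterenol at EC100; 0% = low agonist plus stimulus and 100% = saturating agonist plus stimulus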
S1P4 ag conf: confirmation of human S1P4 receptor agonists | shares compounds with S1P4 ag | S1P4 agonist cell-based reporter assay | activation, % at 4.98 µM | 740 compounds, 7% hits; in the data active = activation above about 12%;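 note: 0% = vehicle and 100% = full reference agonist response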
S1P1 ag: human S1P1 agonism as S1P4 agonist counter-screen | shares compounds with S1P4 ag | S1P1 agonist cell-based assay, activation | activation, % at 4.98 µM | 740 compounds, 4% hits | AID 1563; in the data active = activation above about 21%;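 note: 0% = vehicle wells and 100% = reference agonist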
Starred values were filed as active, the others as inactive; · = no result given.

SMILES	S1P4 antagonist	NPY Y2 blocker	NPY2 pot ag	NPY-Y1 antag	S1P4 ag	NPY1 pot ag	S1P4 ag conf	S1P1 ag
COc1cccc(CN2CCNC(=O)C2CC(=O)N(Cc2cnn(C)c2)C(C)C)c1 (centres undefined)	-5.0	·	12.4	8.4	0.8	8.2	·	·
CC(C)(C)OC(=O)N1CCC(CNC(=O)Nc2ccccc2)CC1	-1.4	·	-16.6	·	0.3	19.9	·	·
O=C(COC(=O)C1CCCCC1)Nc1cc([N+](=O)[O-])ccc1F	-9.4	·	4.0	0.1	-0.3	-7.1	·	·
CCOc1ccc(/C(O)=C/C(=O)C(=O)Nc2ccc(S(=O)(=O)NC(C)=O)cc2)cc1	-14.6	-0.7	-7.5	3.5	12.3*	-19.7	-1.5	-1.7
CCOc1ccc(NC(=S)N2CCN(c3ccc(N4CCOCC4)nn3)CC2)cc1	-10.2	·	-10.7	-7.1	-0.8	-5.5	·	·
CCCCCCCN1C2=NCCCN2c2ccccc21	15.9	·	-23.8	19.0	-0.4	-33.8	·	·
COc1cc(C(C)=O)ccc1OC(=O)c1cc2cccc(OC)c2oc1=O	0.3	·	10.2	-0.5	13.6*	15.5	-3.0	-5.0
CC(=O)Nc1ccc(S(=O)(=O)N/N=C/c2ccc(C)s2)cc1	2.9	1.0	-3.6	4.2	0.2	8.7	·	·
Cc1nn(-c2ccccc2)c(Cl)c1/C=N/NS(=O)(=O)c1ccc(Br)cc1	2.3	7.9	-3.1	6.3	51.5*	-12.9	-2.5	-6.2
Cc1ccc(CN(c2ccc(C(=O)NCC3CCCO3)cc2)S(C)(=O)=O)cc1 (centres undefined)	-8.8	·	11.6	-1.7	29.9*	16.1	-1.3	8.9
CN(C)c1ccc(C(=O)OCc2ccccc2)cc1	-2.8	7.7	-16.9	7.3	-0.9	-31.1	·	·
CCC(C)NC(=O)c1cnc2n(c1=O)CCS2 (centres undefined)	-6.3	1.4	6.6	-0.5	25.0*	1.0	-1.6	4.1
O=C1c2ccccc2C(=O)N1CCCOCc1c[nH]c(=O)[nH]c1=O	2.7	5.5	3.3	5.2	0.4	10.5	·	·
COc1ccc(/C=C/C(=O)NCCCc2ccccc2)cc1	-6.5	10.9	1.2	15.4	0.9	-25.0	·	·
CCn1cc(CNC(=O)/C=C/c2cnn(C)c2)c(C)n1	-13.5	3.4	8.2	10.7	35.6*	-21.1	-2.7	1.0
O=C(NCC1CCN(S(=O)(=O)c2ccccc2)CC1)Nc1ccc(F)cc1F	-9.0	·	-8.9	·	0.5	2.5	·	·
CSc1cccc(CN2CCC(CO)(Cc3ccccc3)CC2)c1	11.1	·	-7.6	10.8	16.1*	18.9	-2.5	-5.6
Cc1ccc(NC(=O)CS(=O)CC(=O)NCCCN(C)c2ccccc2)cc1 (centres undefined)	-7.5	1.9	13.9	2.6	24.6*	6.8	-1.6	-4.2
NC(=O)c1cc2ccccc2oc1=NCc1ccccc1	2.2	3.7	-8.4	6.9	-1.0	-31.8	·	·
Fc1ccc(-n2cc(-c3ccccc3)c3c(NN4CCOCC4)ncnc32)cc1	7.4	3.6	-0.8	2.2	-2.5	10.5	·	·
CCNS(=O)(=O)c1ccc(CCC(=O)NCc2ccccc2)cc1	0.9	·	-3.0	8.6	0.4	-3.1	·	·
O=C(COC(=O)c1ccccn1)NCc1ccccc1Cl	-7.6	1.7	7.2	-4.0	27.4*	1.2	-0.7	2.3
CC(C)C(=O)NC(=S)Nc1ccccc1C(=O)NC1CCCCC1	-9.5	3.0	-0.8	4.5	57.9*	9.4	-1.4	5.6
Cc1ccc(NC(=O)c2sc3nc(CCl)[nH]c(=O)c3c2C)c(C)c1	-14.0	·	-1.8	1.0	-0.4	8.8	·	·
CCOc1nc(SCCOc2ccc(C)cc2)nc(N(C)C)n1	-24.4	10.9	-14.0	11.8	-0.8	-48.4	·	·
SMILES	S1P4 antagonist	NPY Y2 blocker	NPY2 pot ag	NPY-Y1 antag	S1P4 ag	NPY1 pot ag	S1P4 ag conf	S1P1 ag
Cc1ccc(NC(=O)C2(C)Cc3ccccc3C(=O)O2)cc1 (centres undefined)	3.2	·	6.6	-3.1	-0.2	20.1	·	·
Cc1oc(-c2cccs2)nc1CN1CCN(C(C)C)C(CCO)C1 (centres undefined)	7.2	·	-2.8	3.2	0.3	5.1	·	·
CCOC(=O)Cc1nnc2c(Nc3ccccc3F)nc3nonc3n12	-20.6	4.9	23.9	-3.4	38.0*	12.4	-1.5	4.4
Cn1cccc1/C=C1\CCc2ccccc2C1=O	-12.2	·	11.5	-2.0	38.6*	-0.1	-2.0	-6.9
Cc1ccc(Oc2nc3c(C)cccn3c(=O)c2/C=C(\C#N)C(N)=O)cc1	-5.6	·	-5.0	·	19.6*	5.6	-1.4	-8.0
COc1ccc(C(=O)Nc2nc(N)n(-c3ccccc3)n2)cc1	-11.2	0.4	8.9	1.1	41.7*	-16.2	-3.0	-8.6
Cc1c(NC(=O)Cn2ccc([N+](=O)[O-])n2)c(=O)n(-c2ccccc2)n1C	-3.7	-0.9	7.8	2.7	25.0*	1.7	-0.6	-4.4
Cc1c(C(=O)O)c(C(=O)O)c2n1CCS2	-0.9	·	0.1	·	2.4	-16.2	·	·
C/C(CC(=O)Nc1ccc(OCc2ccccc2)cc1)=N\NC(=O)C(=O)Nc1cccc(C)c1	5.5	-2.7	3.9	3.0	19.0*	20.5	-2.2	-5.0
CC(=O)Nc1nc(C(=O)Nc2c(C)n[nH]c2C)cs1	-23.1	-0.4	1.3	1.9	14.1*	6.8	-1.6	2.1
NC(=O)c1cc2ccc(O)cc2oc1=NCc1ccccc1	-79.1	1.7	6.8	-2.6	79.4*	-6.9	9.9	5.8
CC12c3ccccc3C(c3ccccc31)C1C(=O)N(Cc3cccnc3)C(=O)[C@H]12 (some centres undefined)	-0.9	2.8	8.6	6.0	39.8*	5.3	-1.4	0.3
CCNc1nc2nc3ccc(C)cn3c(=O)c2cc1C(=O)NCC1CCCO1 (centres undefined)	-23.0	·	11.3	-5.5	12.9*	-2.2	2.3	8.4
CCOC(=O)/C(C#N)=C/c1c(Oc2cccc(C)c2)nc2c(C)cccn2c1=O	-15.3	3.1	2.1	0.9	0.0	-13.7	·	·
O=C(CN1CCCCCC1=O)N1CCN(S(=O)(=O)c2cccs2)CC1	-12.4	·	9.2	5.3	-0.6	10.6	·	·
COc1ccc(/C=C/C(=O)Nc2ccc(OC)nc2)cc1	11.4	4.0	1.9	0.0	2.8	-7.8	·	·
Cc1cc2c(NS(=O)(=O)c3ccc(F)cc3)cccc2nn1	-6.3	·	13.9	·	116.3*	6.8	-1.1	1.5
O=c1ccc(Cl)n[nH]1	-5.4	·	12.0	·	1.4	16.8	·	·
CCc1cc(=O)oc2c(CN3CCCC3)c(O)c(Cl)cc12	-11.9	0.0	1.1	4.8	3.5	9.6	·	·
